bIAP activator – intestinal alkaline phosphatase (bovine) activation; purified bovine IAP, CDP-star luminescence, 30 min; stronger effect = higher value; fold of DMSO-control signal, blank-subtracted; activation factor at 20 µM; actives 0.17% (n = 200,000);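 active = activation factor of 2 or more at 20 µM, a signal rise over negative controls twice the positive control's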
hIAP inh – blocks human intestinal alkaline phosphatase | P09923 | purified IAP, CDP-Star luminescence, 30 min | inhibition, % at 10 µM | actives 0.12% (n = 330,000) | AID 2544;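 active = inhibition reaching a set limit with compound at 10 µM in the primary screen, cut at about 35% in these data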;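 note: plate controls were DMSO wells with enzyme for no effect and no-enzyme buffer wells for full effect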
Target sequence (P09923 whole entry, looked up): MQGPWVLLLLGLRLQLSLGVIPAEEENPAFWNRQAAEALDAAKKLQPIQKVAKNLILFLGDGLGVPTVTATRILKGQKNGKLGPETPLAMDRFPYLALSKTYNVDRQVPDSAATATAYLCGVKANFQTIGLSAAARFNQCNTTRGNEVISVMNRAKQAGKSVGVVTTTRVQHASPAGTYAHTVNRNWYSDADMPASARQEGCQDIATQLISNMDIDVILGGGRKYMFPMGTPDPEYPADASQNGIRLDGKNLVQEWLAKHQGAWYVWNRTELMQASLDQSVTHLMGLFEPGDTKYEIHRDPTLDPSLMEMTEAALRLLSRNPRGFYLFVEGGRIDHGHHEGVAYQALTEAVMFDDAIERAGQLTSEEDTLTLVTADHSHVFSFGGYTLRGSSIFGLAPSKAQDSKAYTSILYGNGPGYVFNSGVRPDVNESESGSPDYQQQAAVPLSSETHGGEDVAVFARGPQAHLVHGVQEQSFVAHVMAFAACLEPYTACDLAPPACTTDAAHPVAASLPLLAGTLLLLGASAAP
hIAP act – increases human intestinal alkaline phosphatase activity; actives 0.16% (n = 330,000); purified human IAP, CDP-Star luminescence, 30 min; stronger effect = higher value; 1 = vehicle-only enzyme, 0 = enzyme-free background; activation factor at 10 µM; P09923; AID 2524;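 active = activation factor of the enzyme at least 2-fold when tested at 20 µM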
mIAP activ – mouse IAP activation; muIAP, CDP-Star luminescence, 30 min; stronger effect = higher value; 1 = vehicle-only enzyme signal, 0 = enzyme-free wells; activation factor at 10 µM; actives 0.24% (n = 330,000); AID 2805;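 active = activation factor of at least 2 at 20 µM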
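Assay system: mouse IAP enzyme / Compound: DMSO-dissolved test compounds / Timing: 30 min, room temperature / Measured by: luminescence from enzymatic CDP-Star hydrolysis / Control set: DMSO-only wells, enzyme-free buffer wells as negative control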
bIAP inhibitor – blocks bovine intestinal alkaline phosphatase activity; inhibition, % at 20 µM; purified bovine IAP, CDP-star luminescence, 30 min; AID 1019; 190,000 tested, under 10 active;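 active = over 50% inhibition of intestinal alkaline phosphatase at 20 µM in the single-dose screen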
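Assay system – bovine IAP enzyme · Quantity – bovine IAP at 1/65,000,000 final dilution · Detection – CDP-star luminescence signal · Times – 30 min reaction at room temperature · Also added – CDP-star substrate at 30 µM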
mIAP inh – blocks mouse intestinal alkaline phosphatase; purified mouse IAP, CDP-Star luminescence, 30 min; inhibition, % at 10 µM; actives 0.2% (n = 330,000);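 active = inhibition of at least 40% at 10 µM in the primary screen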;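 note: plate controls were DMSO with enzyme for no effect and no enzyme wells for full effect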
mIAP inh conf – mouse IAP inhibition confirmation. shares compounds with mIAP inh. purified mouse IAP, CDP-Star luminescence, 30 min. inhibition, % at 10 µM. actives 4.7% (n = 11,000). AID 434971;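 active = inhibition of at least 40% at 10 µM in either of the two replicates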;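 note: plate controls were DMSO wells with enzyme for no effect and buffer wells lacking enzyme for full effect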
Numbers without * were called inactive; i = inactive; / = not tested or not shown. Rows were chosen to be rich in hits. Some 0.77% of all compounds tested hit in one or more screens of this group.

SMILES	bIAP activator	hIAP inh	hIAP act	mIAP activ	bIAP inhibitor	mIAP inh	mIAP inh conf
O=C(Nc1ccc(F)c(Cl)c1)Nc1csc2ccccc12	/	7.8	0.922	4.87*	/	-386.9	-115.2
CCn1c(CNc2nc3ccccc3n2C(C)C)nc2ccccc21	3.1*	-21.2	1.21	2*	-210.4	-100.0	-97.3
CCc1ccccc1NC(=O)CSc1nc2n[nH]c(C)c2c(=N)n1-c1ccc(OC)cc1	0.9	/	/	/	7.1	/	/
COc1cc(NC(=S)NCCC(c2ccccc2)c2ccccc2)cc(OC)c1	0.9	14.5	0.855	5.13*	12.1	-412.8	-227.5
COc1ccc(CN2CC[C@H]3C=CC[C@@H](C(=O)Nc4ccc(Cl)c(C(F)(F)F)c4)[C@H]3C2=O)cc1OC	/	9.2	0.908	2.1*	/	-109.6	-185.4
Cc1ccccc1-n1ncc(C(C)NS(=O)(=O)c2sccc2C)c1C (centres undefined)	/	-2.7	1.03	0.996	/	0.4	/
N#C/C(=C\c1ccc(N2CCCCC2)c([N+](=O)[O-])c1)c1nn(-c2ccccc2)c(N)c1C#N	0.9	19.0	0.81	0.839	11.5	16.1	/
O=C(N/N=C/c1ccc([N+](=O)[O-])o1)c1ccc(NS(=O)(=O)c2cccs2)cc1	/	-8.3	1.08	0.498	/	50.2*	58.6*
C#CCOCCOCCOCCNc1nc(N2CCN(C(=O)CCCCCCCCCCNC(=O)[C@@H](CCSC)n3cc(CCO)nn3)CC2)nc(N2CCN(C(=O)CCCCCCCCCCNC(=O)[C@H]([C@@H](C)CC)n3cc(CCCCCN)nn3)CC2)n1	/	3.4	0.966	3.5*	/	-249.7	i
Fc1ccc2[nH]c3c(NCc4ccccc4)ncnc3c2c1	/	-27.1	1.27	2.73*	/	-172.5	-125.3
Cc1ccc(NC(=O)NC2(C(=O)NCc3ccccc3)CCCCC2)cc1	0.9	19.5	0.805	2.75*	7.9	-174.6	-131.0
O=C1CSC(=S)N1N1C(=O)c2cccc([N+](=O)[O-])c2C1=O	0.5	-9.7	1.1	0.43	49.1	57.0*	67.7*
Cc1cc(C)n(C(=O)CN2C(=O)CCC2=O)n1	0.9	-6.8	1.07	1.04	13.8	-4.1	/
Nc1nc(-c2ccco2)c(-c2ccco2)s1	0.8	24.8	0.752	0.327	22.2	67.3*	69.0*
COc1ccccc1C(CC(=O)Nc1ccc(Cl)cc1)c1ccc(OC(C)C)cc1 (centres undefined)	0.4	-27.7	1.28	3.68*	/	-267.9	-90.9
O=C(NCCc1c[nH]c2ccccc12)/C(=C\c1cccnc1)NC(=O)c1ccccc1F	/	2.5	0.975	0.951	/	4.9	/
O=S(=O)(c1ccc(NC(=S)N/N=C/c2ccc(O)c(O)c2)cc1)N1CCOCC1	/	34.5	0.655	0.295	/	70.5*	75.5*
CCCCN(C(=O)CSc1nnnn1C)C1CCS(=O)(=O)C1 (centres undefined)	/	5.0	0.95	0.945	/	5.5	/
CCNC(=S)NNC(=O)CSc1nc2ccccc2n1C	/	5.2	0.948	0.911	/	8.9	/
C=CCc1cc(OC)ccc1OCCOCCN1CCc2ccccc2C1	1.2	-7.0	1.07	0.968	-21.7	3.2	/
COc1ccc(CNC(=O)c2cc(-c3ccccc3O)n[nH]2)cc1	1	6.1	0.939	1.54	-4.6	-54.1	/
O=C1c2c(O)cc(O)cc2O[C@H](c2ccc(O)c(O)c2)[C@@H]1O	0.8	8.9	0.911	0.364	23.9	63.6*	58.5*
COc1cccc(CN(C)C(=O)c2cc(COc3ccc4ncccc4c3)on2)c1	1	6.8	0.932	0.944	-0.2	5.6	/
C/C(=N\Nc1cc(C(F)(F)F)ccc1Cl)c1ccncc1	/	-9.7	1.1	0.937	/	6.3	/
Cc1c2cc(O)c(=O)cc-2oc2cc(O)c(O)cc12	0.4	25.4	0.746	0.27	/	73.0*	85.6*
SMILES	bIAP activator	hIAP inh	hIAP act	mIAP activ	bIAP inhibitor	mIAP inh	mIAP inh conf
COc1ccccc1NS(=O)(=O)c1cc(NC(=O)Nc2cccc(C)c2)ccc1N1CCCCC1	0.9	-23.5	1.24	5.57*	8.5	-456.9	-278.3
CCc1cc(=O)[nH]c(-n2[nH]c(-c3ccccc3)cc2=O)n1	1.4	-94.4	1.94	0.691	-41.8	30.9	/
COc1cccc(NC(=O)NCCCCc2ccccc2)c1	/	-9.6	1.1	2.27*	/	-127.1	-116.1
O=C(O)CC(C(=O)O)N1C(=O)/C(=C/c2ccc(-c3nc4ccccc4s3)o2)SC1=S (centres undefined)	0.6	5.8	0.942	0.366	40.3	63.4*	61.7*
CC(C)NC(=O)Nc1ccc2c(c1)C(=O)N([C@H](C)CO)C[C@H](C)[C@@H](CN(C)C(=O)NC1CCCCC1)O2	/	0.1	0.999	1.08	/	-8.0	/
O=C(NC(=S)N1CCCCC1)C12CC3CC(CC(C3)C1)C2	0.7	-14.4	1.14	0.984	26.2	1.6	/
CNC[C@H]1Oc2ccc(NC(=O)Nc3ccc(OC)cc3)cc2C(=O)N([C@@H](C)CO)C[C@H]1C	/	-4.1	1.04	2.99*	/	-199.1	-123.1
C=CCn1c(CNS(=O)(=O)c2ccc(F)cc2)n[nH]c1=S	/	9.0	0.91	1.06	/	-6.5	/
Nc1ncc2c(n1)-c1ccoc1CC2	/	10.1	0.899	0.59	/	41.0*	56.2*
Cc1nonc1C(=O)N/N=C/c1ccc(O)c(O)c1	1	9.7	0.903	0.579	2.2	42.1*	41.0*
CCCCNC(=O)Oc1c(Br)cc2sc(=O)oc2c1Br	/	-12.2	1.12	0.218	/	78.2*	81.1*
CCOc1cccc(/C=C2\NC(=S)N(c3ccccc3)C2=O)c1O	/	4.0	0.96	0.899	/	10.1	/
N#Cc1ccsc1NC(=O)c1cccc(-n2cnnn2)c1	/	-3.8	1.04	0.888	/	11.2	/
CCS(=O)(=O)N1CCC(C(=O)Nc2cccc(F)c2)CC1	/	-5.9	1.06	0.892	/	10.8	/
CNC[C@@H]1Oc2ccc(NC(=O)Nc3cccc4ccccc34)cc2C(=O)N([C@@H](C)CO)C[C@@H]1C	/	-2.0	1.02	4.25*	/	-325.1	-142.9
CCOc1ccc2ccc(OCC)c(/C=N/n3cnnc3)c2c1	/	-11.0	1.11	1.01	/	-0.9	/
COc1ccc(C2=NN(C(C#N)c3ccc(OC)cc3)C(c3ccccc3)C2)cc1 (centres undefined)	0.8	/	/	/	21.1	/	/
O=C(COC(=O)c1cc(Br)ccc1Cl)NC(=O)NCc1ccccc1	1	2.9	0.971	0.912	1.0	8.8	/
O=C(Nc1ccc(Cl)cc1)Nc1cc(S(=O)(=O)N2CCOCC2)ccc1N1CCCC1	1.2	-0.6	1.01	2.91*	-16.9	-191.3	-115.5
NC1=NC(=O)/C(=C/C=C/c2cccs2)S1	/	11.7	0.883	0.881	/	11.9	/
CC(C)Cn1c(-c2ccccc2)nc(=S)c2c1CCCC2	0.7	-4.0	1.04	0.907	26.2	9.3	/
CN1CCN(NC(=O)Nc2cc(Cl)cc(Cl)c2)CC1	/	-21.0	1.21	2.43*	/	-142.7	-119.7

Screening results (PubChem)
